Laboratory results as given in ChEMBL document CHEMBL1142698, “Synthesis and biological evaluation of novel naphthocarbazoles as potential anticancer agents” (J Med Chem, 2005).

Tests used:
Format in all cases: functional, cell-based
DU-145 [1] = experiment: In vitro antiproliferative activity against human prostate cancer DU145 cells
Method in brief: (§1)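 Cells from ATCC grown in RPMI 1640 with 10% fetal calf serum, 2 mM L-glutamine, penicillin/streptomycin and 10 mM HEPES (pH 7.4). Continuous exposure to graded concentrations for four doubling times. MTT added, then 4 h at 37 °C, formazan dissolved in DMSO and optical density read. IC50 is the concentration halving optical density versus untreated controls, from nine serial dilutions in duplicate.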

L1210 = experiment: In vitro antiproliferative activity against murine leukemia L1210 cells; conditions: Mus musculus; method in brief: as §1
HT-29 = experiment: In vitro antiproliferative activity against human colon carcinoma HT-29 cells; method in brief: as §1
DU-145 [2] = experiment: In vitro antiproliferative activity against human prostate cancer DU-145 cells; method in brief: as §1

| SMILES | IC50 (DU-145 [1]) | IC50 (L1210) | IC50 (HT-29) | IC50 (DU-145 [2]) |
| --- | --- | --- | --- | --- |
| CN1C(=O)c2c(c3c4cc(O)ccc4[nH]c3c3cc4ccccc4cc23)C1=O | 6800 nM | 3900 nM |  |  |
| CN1C(=O)c2c(c3c4ccccc4n(CC(O)CO)c3c3cc4ccccc4cc23)C1=O (centres undefined) | 2310 nM | 1260 nM | 3690 nM |  |
| C=CCn1c2ccccc2c2c3c(c4cc5ccccc5cc4c21)C(=O)N(C)C3=O | 59700 nM | 34000 nM | 65700 nM |  |
| CN(C)CCN1C(=O)c2c(c3c4cc(O)ccc4[nH]c3c3cc4ccccc4cc23)C1=O | 108 nM | 36 nM |  |  |
| CN1C(=O)c2c(c3c4ccc(O)cc4[nH]c3c3cc4ccccc4cc23)C1=O | 4700 nM | 5200 nM |  |  |
| CN(C)CCOc1ccc2c(c1)[nH]c1c3cc4ccccc4cc3c3c(c21)C(=O)N(C)C3=O | 4500 nM | 1500 nM |  |  |
| CN1C(=O)c2c(c3c4ccccc4n(CCN4CCOCC4)c3c3cc4ccccc4cc23)C1=O |  | 2400 nM |  |  |
| O=C1c2c(c3c4ccc(O)cc4[nH]c3c3cc4ccccc4cc23)C(=O)N1CCNCCO | 1110 nM | 510 nM | 5500 nM |  |
| O=C1c2c(c3c4cc(O)ccc4[nH]c3c3cc4ccccc4cc23)C(=O)N1CCNCCO | 630 nM | 290 nM | 3760 nM |  |
| CN1C(=O)c2c(c3c4ccc(O[Si](C)(C)C(C)(C)C)cc4[nH]c3c3cc4ccccc4cc23)C1=O | 5600 nM | 10100 nM |  |  |
| CN(C)CCn1c2ccccc2c2c3c(c4cc5ccccc5cc4c21)C(=O)N(C)C3=O | 4700 nM | 2400 nM |  |  |
| CN(C)CCN1C(=O)c2c(c3c4ccc(O)cc4[nH]c3c3cc4ccccc4cc23)C1=O | 250 nM | 110 nM |  |  |
| CN1C(=O)c2c(c3c4ccccc4[nH]c3c3cc4ccccc4cc23)C1=O |  | 2900 nM |  | 1100 nM |
| CN(C)CCN1C(=O)c2c(c3c4ccccc4[nH]c3c3cc4ccccc4cc23)C1=O | 290 nM | 210 nM |  |  |
| CN(C)CCCN1C(=O)c2c(c3c4cc(O)ccc4[nH]c3c3cc4ccccc4cc23)C1=O | 290 nM | 130 nM | 840 nM |  |
| O=C1c2c(c3c4ccc(O)cc4[nH]c3c3cc4ccccc4cc23)C(=O)N1C(CO)CO | 6.8 nM | 200 nM | 1340 nM |  |
| CN(C)CCCN1C(=O)c2c(c3c4ccc(O)cc4[nH]c3c3cc4ccccc4cc23)C1=O | 760 nM | 340 nM | 1350 nM |  |
| O=C1c2c(c3c4cc(O)ccc4[nH]c3c3cc4ccccc4cc23)C(=O)N1C(CO)CO | 2130 nM | 1190 nM | 2880 nM |  |
| COC1C(O)[C@@H](O)[C@H](n2c3c(Cl)cccc3c3c4c(c5c6cccc(Cl)c6[nH]c5c32)C(=O)NC4=O)O[C@@H]1CO (single isomer, unassigned) [REBECCAMYCIN] |  | 140 nM |  |  |
